In paper PMC4112416 (MedChemComm, 2014):
Values after ≈ are worked out from the molar mass of the structure shown.

What was measured:
[1] = tested on: duplex DNA (dA60.dT60); test: UV thermal denaturation of AT rich DNA duplex; assay type: binding; settings: 10 μM ligand, 1 μM duplex, 10 mM sodium cacodylate, 0.1 mM EDTA, 100 mM NaCl, pH 7.0
[2] = target: human DNA topoisomerase II (Homo sapiens, UniProt P11388); test: Inhibition assay against human DNA topoisomerase II; assay type: biochemical; settings: 50 μM compound
human DNA topoisomerase II, sequence (P11388 whole entry): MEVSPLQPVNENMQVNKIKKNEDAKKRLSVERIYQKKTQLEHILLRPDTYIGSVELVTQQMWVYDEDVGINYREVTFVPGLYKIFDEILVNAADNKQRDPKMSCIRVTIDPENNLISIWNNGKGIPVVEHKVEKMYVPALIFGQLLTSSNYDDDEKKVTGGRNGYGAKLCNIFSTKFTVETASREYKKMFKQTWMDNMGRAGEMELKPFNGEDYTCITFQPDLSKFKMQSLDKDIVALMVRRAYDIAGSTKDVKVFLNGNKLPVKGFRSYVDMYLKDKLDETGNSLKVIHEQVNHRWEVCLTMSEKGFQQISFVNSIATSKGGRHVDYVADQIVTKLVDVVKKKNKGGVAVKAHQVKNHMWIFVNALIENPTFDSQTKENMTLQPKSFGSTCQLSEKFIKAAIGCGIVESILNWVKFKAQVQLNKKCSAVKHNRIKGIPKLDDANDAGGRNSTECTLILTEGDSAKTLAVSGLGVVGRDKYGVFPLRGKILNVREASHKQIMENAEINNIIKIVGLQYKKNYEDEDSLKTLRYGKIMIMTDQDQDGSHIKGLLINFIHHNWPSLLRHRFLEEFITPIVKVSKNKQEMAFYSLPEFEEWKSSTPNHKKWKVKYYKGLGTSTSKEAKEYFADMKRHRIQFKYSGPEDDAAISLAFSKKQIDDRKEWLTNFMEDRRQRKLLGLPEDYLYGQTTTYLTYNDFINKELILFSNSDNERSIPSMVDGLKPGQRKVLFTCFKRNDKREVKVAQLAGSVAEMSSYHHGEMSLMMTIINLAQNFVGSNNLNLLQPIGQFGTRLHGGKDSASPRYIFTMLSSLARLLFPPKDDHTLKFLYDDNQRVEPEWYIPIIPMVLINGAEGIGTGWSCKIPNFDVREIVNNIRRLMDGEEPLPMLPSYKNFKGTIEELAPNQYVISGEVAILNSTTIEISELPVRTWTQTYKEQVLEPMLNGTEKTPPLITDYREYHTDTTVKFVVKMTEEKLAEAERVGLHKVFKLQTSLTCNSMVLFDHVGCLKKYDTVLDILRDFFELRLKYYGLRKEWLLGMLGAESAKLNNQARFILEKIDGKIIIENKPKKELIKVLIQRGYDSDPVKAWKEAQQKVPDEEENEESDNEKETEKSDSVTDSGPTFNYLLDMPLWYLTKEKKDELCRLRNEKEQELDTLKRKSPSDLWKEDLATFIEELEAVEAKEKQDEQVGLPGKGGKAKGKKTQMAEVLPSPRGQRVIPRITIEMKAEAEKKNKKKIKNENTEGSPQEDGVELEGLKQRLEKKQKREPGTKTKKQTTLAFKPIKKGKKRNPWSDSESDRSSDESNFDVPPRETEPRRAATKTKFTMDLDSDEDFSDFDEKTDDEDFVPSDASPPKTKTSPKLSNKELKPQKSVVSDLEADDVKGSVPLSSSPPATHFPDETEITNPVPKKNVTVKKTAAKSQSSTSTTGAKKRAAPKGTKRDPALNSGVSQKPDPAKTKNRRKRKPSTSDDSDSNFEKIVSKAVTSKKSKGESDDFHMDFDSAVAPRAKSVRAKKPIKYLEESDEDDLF
In short: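 Relaxation of 200 ng supercoiled pBAD-GFPuv by 4 units human topoisomerase II. Compound final 5–50 μM (10 and 50 μM in gel panels). 30 min at 37 °C, stopped by phenol extraction. Run on 1% agarose without chloroquine and ethidium-stained. (−) supercoiled band was quantified as a fraction of all topoisomers.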

[3] = target: E. coli DNA topoisomerase I (Escherichia coli, UniProt P06612); test: Inhibition assay against E. coli DNA topoisomerase I; assay type: biochemical; settings: gel titration, 6 nM enzyme
E. coli DNA topoisomerase I, sequence (P06612 whole entry): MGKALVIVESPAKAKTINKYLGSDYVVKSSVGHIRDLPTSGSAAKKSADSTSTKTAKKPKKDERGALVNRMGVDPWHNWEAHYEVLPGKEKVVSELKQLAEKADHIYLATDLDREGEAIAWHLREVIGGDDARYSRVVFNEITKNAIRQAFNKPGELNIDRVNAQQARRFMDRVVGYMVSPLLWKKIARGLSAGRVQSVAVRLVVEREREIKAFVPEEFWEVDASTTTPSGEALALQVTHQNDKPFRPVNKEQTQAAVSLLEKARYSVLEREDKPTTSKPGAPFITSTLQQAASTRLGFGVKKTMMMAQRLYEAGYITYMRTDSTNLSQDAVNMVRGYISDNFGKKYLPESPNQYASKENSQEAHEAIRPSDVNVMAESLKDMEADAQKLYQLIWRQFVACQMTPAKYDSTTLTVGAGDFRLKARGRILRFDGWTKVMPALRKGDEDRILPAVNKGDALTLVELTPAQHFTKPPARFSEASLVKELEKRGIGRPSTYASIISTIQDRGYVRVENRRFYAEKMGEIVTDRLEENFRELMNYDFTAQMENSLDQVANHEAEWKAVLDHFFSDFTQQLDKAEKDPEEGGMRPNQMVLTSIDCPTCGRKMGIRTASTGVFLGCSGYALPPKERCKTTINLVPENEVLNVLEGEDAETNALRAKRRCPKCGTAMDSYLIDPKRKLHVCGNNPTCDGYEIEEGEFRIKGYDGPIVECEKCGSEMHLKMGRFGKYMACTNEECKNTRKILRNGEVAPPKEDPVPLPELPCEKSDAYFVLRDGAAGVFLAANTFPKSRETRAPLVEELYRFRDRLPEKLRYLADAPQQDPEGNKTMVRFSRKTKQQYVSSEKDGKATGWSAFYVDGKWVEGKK

[4] = tested on: prostate cancer cell line DU-145; test: Cytotoxicity, sulforhodamine B assay; assay type: cell-based; settings: DU-145, 48 h treatment, SRB
[5] = Cytotoxicity, sulforhodamine B assay; assay type: cell-based; settings: human, DU-145 prostate cancer cells
[6] = target: T1, human DNA topoisomerase I (Homo sapiens, UniProt P11387); test: Inhibition assay against human DNA topoisomerase I; assay type: biochemical; settings: 50 μM compound
T1 sequence (P11387 1-765): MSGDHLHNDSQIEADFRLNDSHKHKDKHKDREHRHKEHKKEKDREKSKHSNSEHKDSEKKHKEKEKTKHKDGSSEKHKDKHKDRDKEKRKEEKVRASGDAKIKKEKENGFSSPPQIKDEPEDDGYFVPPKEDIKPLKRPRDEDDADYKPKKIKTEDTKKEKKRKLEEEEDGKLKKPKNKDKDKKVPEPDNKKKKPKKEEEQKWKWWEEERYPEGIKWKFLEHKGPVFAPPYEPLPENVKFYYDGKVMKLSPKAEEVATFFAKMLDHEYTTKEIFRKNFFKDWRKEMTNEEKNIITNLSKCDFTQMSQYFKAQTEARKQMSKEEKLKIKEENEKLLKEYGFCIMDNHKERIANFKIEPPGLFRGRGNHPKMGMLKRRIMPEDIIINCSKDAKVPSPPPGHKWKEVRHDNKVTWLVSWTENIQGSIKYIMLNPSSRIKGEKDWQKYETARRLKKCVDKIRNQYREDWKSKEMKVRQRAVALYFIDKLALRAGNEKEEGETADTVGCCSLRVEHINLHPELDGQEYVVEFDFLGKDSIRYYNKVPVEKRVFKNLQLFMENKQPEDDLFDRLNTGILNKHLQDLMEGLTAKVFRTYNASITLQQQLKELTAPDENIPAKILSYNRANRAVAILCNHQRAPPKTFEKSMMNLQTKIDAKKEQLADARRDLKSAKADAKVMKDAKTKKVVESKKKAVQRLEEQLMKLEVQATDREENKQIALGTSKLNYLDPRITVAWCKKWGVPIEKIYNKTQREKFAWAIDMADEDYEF

[7] = tested on: E. faecalis 29212; test: MIC by microbroth dilution; assay type: cell-based; settings: Enterococcus faecalis, 29212, 24 h, read-out: MIC S6
In short: (§1)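 CLSI microbroth dilution in Mueller-Hinton broth. Log-phase cultures (37 °C, shaking) were pelleted and resuspended in 0.85% saline to OD625 0.1, giving final 5×10^5 CFU/mL. Triplicate wells were incubated 24 h at 37 °C and read at OD625. MIC is given as a range where no sharp growth inflection occurred.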

[8] = target: E. coli DNA gyrase (Escherichia coli, UniProt P0AES4+P0AES6); test: Inhibition assay against E. coli DNA gyrase; assay type: biochemical; settings: 1 to 50 μM compound
E. coli DNA gyrase, sequence (P0AES4 whole entry, one chain of several): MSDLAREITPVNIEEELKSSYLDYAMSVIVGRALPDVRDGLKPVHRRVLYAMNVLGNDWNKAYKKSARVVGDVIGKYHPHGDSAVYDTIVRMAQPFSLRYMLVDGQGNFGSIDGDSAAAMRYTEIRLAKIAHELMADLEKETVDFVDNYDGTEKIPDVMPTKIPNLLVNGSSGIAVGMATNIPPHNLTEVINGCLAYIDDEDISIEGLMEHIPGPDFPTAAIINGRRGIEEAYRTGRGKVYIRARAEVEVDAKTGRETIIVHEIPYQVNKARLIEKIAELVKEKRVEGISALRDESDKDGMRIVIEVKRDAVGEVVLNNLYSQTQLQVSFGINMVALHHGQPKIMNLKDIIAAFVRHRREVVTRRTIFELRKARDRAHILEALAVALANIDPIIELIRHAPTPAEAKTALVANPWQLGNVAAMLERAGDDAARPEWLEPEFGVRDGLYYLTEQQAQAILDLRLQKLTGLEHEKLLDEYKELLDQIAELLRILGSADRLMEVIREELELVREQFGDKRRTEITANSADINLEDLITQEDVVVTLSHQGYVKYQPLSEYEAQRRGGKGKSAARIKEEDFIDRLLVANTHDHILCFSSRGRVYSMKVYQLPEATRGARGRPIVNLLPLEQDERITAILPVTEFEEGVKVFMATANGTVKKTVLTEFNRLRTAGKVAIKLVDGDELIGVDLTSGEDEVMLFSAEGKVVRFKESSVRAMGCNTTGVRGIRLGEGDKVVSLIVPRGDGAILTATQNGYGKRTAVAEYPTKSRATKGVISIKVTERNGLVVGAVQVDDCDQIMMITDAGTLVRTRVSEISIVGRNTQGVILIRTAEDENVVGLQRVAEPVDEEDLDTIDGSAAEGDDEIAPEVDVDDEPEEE

[9] = tested on: S. aureus 33591; test: MIC by microbroth dilution; assay type: cell-based; settings: Staphylococcus aureus, 33591, 24 h, read-out: MIC S2
In short: as §1

| SMILES | Tm [1] [°C] | inhibition of human DNA topoisomerase II activities [2] | concentration needed to completely inhibit the activities of E. coli DNA topoisomerase I [3] | MIC [7] [mg/L] | other results |
| --- | --- | --- | --- | --- | --- |
| C#CCOc1ccc(-c2nc3ccc(-c4nc5ccc(N6CCN(C)CC6)cc5[nH]4)cc3[nH]2)cc1 [DPA 151, 6-(4-methylpiperazin-1-yl)-2′-(4-(prop-2-ynyloxy)phenyl)-1H,3′H-2,5′-bibenzo[d]imidazole] | 85.4 | partially inhibit | approximately 5 μM |  |  |
| C#CCCCCOc1ccc(-c2nc3ccc(-c4nc5ccc(N6CCN(C)CC6)cc5[nH]4)cc3[nH]2)cc1 [DPA 152, 2′-(4-(hex-5-ynyloxy)phenyl)-6-(4-methylpiperazin-1-yl)-1H,3′H-2,5′-bibenzo[d]imidazole] | 83.4 |  |  |  | cytotoxicity relative to Hoechst 33242 [4]: nearly twice as toxic as Hoechst 33242 |
| C#CCCCCCCCCCOc1ccc(-c2nc3ccc(-c4nc5ccc(N6CCN(C)CC6)cc5[nH]4)cc3[nH]2)cc1 [DPA 153, 6-(4-methylpiperazin-1-yl)-2′-(4-(undec-10-ynyloxy)phenyl)-1H,3′H-2,5′-bibenzo[d]imidazole] | 70.5 |  |  |  | IC50 at 48 h [5]: > 10 µM |
| C#CCOCCCCOc1ccc(-c2nc3ccc(-c4nc5ccc(N6CCN(C)CC6)cc5[nH]4)cc3[nH]2)cc1 [DPA 154, 6-(4-methylpiperazin-1-yl)-2′-(4-(4-(prop-2-ynyloxy)butoxy)phenyl)-1H,3′H-2,5′-bibenzo[d]imidazole] | 85.9 |  |  |  |  |
| CN1CCN(c2ccc3[nH]c(-c4ccc5[nH]c(-c6ccc(O)cc6)nc5c4)nc3c2)CC1 [Hoechst 33258] | 87.1 | completely inhibit | approximately 20 μM | 16 to 32 (≈ 37.7 to 75.4 µM) | supercoiled DNA template prevented from relaxation by human DNA topoisomerase I [6]: about 70%; inhibition of DNA gyrase's activities [8]: did not inhibit; MIC [9]: 16 to 32 mg/L (≈ 37.7 to 75.4 µM) |
| CCOc1ccc(-c2nc3cc(-c4nc5cc(N6CCN(C)CC6)ccc5[nH]4)ccc3[nH]2)cc1 [Hoechst 33342] | 86.6 |  |  | 16 to 32 (≈ 35.4 to 70.7 µM) |  |
